Laboratory results as given in ChEMBL document CHEMBL4364284, “Design, Synthesis, and Efficacy Testing of Nitroethylene- and 7-Nitrobenzoxadiazol-Based Flavodoxin Inhibitors against Helicobacter pylori Drug-Resistant Clinical Strains and in Helicobacter pylori-Infected Mice” (J Med Chem, 2019).
In brackets after ≈: the same amount, converted by molar mass. Activity calls are given as the source filed them. The rule behind the calls is not given here.

Columns and labels:
[1] = Therapeutic index, ratio of MCC50 for human HeLa cells to MIC for inhibition of flavodoxin in Mnz-resistant Helicobacter pylori NCTC 11637 ATCC 43504 assessed as reduction in bacterial growth; assay type: toxicity; settings: read-out: TI
Method in brief: (§1)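 TI is MCC50/MIC. For MCC50, HeLa cells (30 000/well, DMEM with 10% FBS) were exposed to compound at 25–1000 μM final. Viability by XTT at 450/650 nm; MCC50 is the concentration giving 50% lysis from viability curves. Run twice in triplicate.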

[2] = Toxicity in NMRI mouse infected with Helicobacter pylori SS1 assessed as change in appetite at 10 to 20 mg/100g, po administered daily via gavage for 8 days starting from 1 week post-infection; assay type: organism-based; settings: in vivo
Method in brief: (§2)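 Female 6-week-old SPF NMRI mice infected orogastrically with Hp SS1 on days 1 and 3. Compound in 5–10% DMSO/olive oil (100 μL) given by daily oral gavage for 8 days from day 8. Body weight and appetite were monitored during treatment; infected controls received vehicle alone.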

[3] = target: T1, Flavodoxin (Helicobacter pylori (strain ATCC 700392 / 26695) (Campylobacter pylori)) (UniProt O25776); assay: Inhibition of flavodoxin in Helicobacter pylori ATCC 700392 26695 assessed as reduction in bacterial growth measured after 48 hrs by resazurin staining-based microdilution method; settings: Helicobacter pylori 26695
T1 sequence (whole entry): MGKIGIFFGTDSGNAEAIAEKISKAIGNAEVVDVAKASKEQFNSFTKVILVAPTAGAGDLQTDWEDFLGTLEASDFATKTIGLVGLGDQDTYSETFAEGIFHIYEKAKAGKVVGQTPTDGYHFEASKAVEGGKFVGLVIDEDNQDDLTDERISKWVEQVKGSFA
Method in brief: (§3)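 Broth microdilution in brain heart infusion with 4% FBS. Inoculum diluted to OD600 0.01. Two-fold dilutions from a DMSO stock cover 64–0.031 μg/mL, with DMSO ≤1% v/v. Incubated 48 h at 37 °C under microaerophilic conditions. MIC is the lowest concentration giving complete growth inhibition, read by resazurin colour change and confirmed by spotting on blood agar. Run twice in triplicate.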

[4] = Toxicity in NMRI mouse infected with Helicobacter pylori SS1 assessed as change in body weight at 10 to 20 mg/100g, po administered daily via gavage for 8 days starting from 1 week post-infection; assay type: organism-based; settings: in vivo; method in brief: as §2
[5] = target: T1, Flavodoxin (Helicobacter pylori (strain ATCC 700392 / 26695) (Campylobacter pylori)); assay: Binding affinity to Helicobacter pylori flavodoxin by isothermal titration calorimetric method
[6] = Therapeutic index, ratio of MCC50 for human HeLa cells to MIC for inhibition of flavodoxin in metronidazole-resistant Helicobacter pylori isolate 2 assessed as reduction in bacterial growth; assay type: toxicity; settings: read-out: TI; method in brief: as §1
[7] = Therapeutic index, ratio of MCC50 for human HeLa cells to MIC for inhibition of flavodoxin in Helicobacter pylori ATCC 700392 26695 assessed as reduction in bacterial growth; assay type: toxicity; settings: HeLa cells versus Helicobacter pylori ATCC 700392 26695, read-out: TI; method in brief: as §1
[8] = Therapeutic index, ratio of MCC50 for human HeLa cells to MIC for inhibition of flavodoxin in clarithromycin/metronidazole-resistant Helicobacter pylori isolate 4 assessed as reduction in bacterial growth; assay type: toxicity; settings: read-out: TI; method in brief: as §1
[9] = Cytotoxicity against human HeLa cells assessed as reduction in cell viability by XTT assay; assay type: cell-based; settings: read-out: MCC50
Method in brief: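 HeLa cells grown in DMEM with 10% FBS, penicillin and streptomycin at 37 °C, 5% CO2; 30 000 cells/well. XTT viability read at 450 and 650 nm. MCC50 (50% lysis) came from viability-versus-concentration curves. Two experiments, each in triplicate.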

[10] = target: T1, Flavodoxin (Helicobacter pylori (strain ATCC 700392 / 26695) (Campylobacter pylori)); assay: Inhibition of flavodoxin in clarithromycin/metronidazole-resistant Helicobacter pylori isolate 4 assessed as reduction in bacterial growth measured after 48 hrs by resazurin staining-based microdilution method
Method in brief: (§4)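 Clinical isolates from gastric biopsies of patients who failed ≥2 therapies; resistance classified by EUCAST breakpoints. […] Read by resazurin colour change as the lowest concentration giving complete growth inhibition.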

[11] = Therapeutic index, ratio of MCC50 for human HeLa cells to MIC for inhibition of flavodoxin in rifampicin-resistant Helicobacter pylori isolate 5 assessed as reduction in bacterial growth; assay type: toxicity; settings: read-out: TI; method in brief: as §1
[12] = test system: Staphylococcus aureus; assay: Effect on growth of Staphylococcus aureus ATCC 1228 after 48 hrs by resazurin-dye based microdilution assay; assay type: organism-based
[13] = test system: Escherichia coli; assay: Effect on growth of Escherichia coli DH5[alpha] after 48 hrs by resazurin-dye based microdilution assay; assay type: organism-based
[14] = Therapeutic index, ratio of MCC50 for human HeLa cells to MIC for inhibition of flavodoxin in Helicobacter pylori SS1 assessed as reduction in bacterial growth; assay type: toxicity; settings: HeLa cells versus Helicobacter pylori SS1, read-out: TI; method in brief: as §1
[15] = target: T1, Flavodoxin (Helicobacter pylori (strain ATCC 700392 / 26695) (Campylobacter pylori)); assay: Inhibition of flavodoxin in Helicobacter pylori SS1 assessed as reduction in bacterial growth measured after 48 hrs by resazurin staining-based microdilution method; method in brief: as §3
[16] = target: T1, Flavodoxin (Helicobacter pylori (strain ATCC 700392 / 26695) (Campylobacter pylori)); assay: Inhibition of flavodoxin in clarithromycin/metronidazole-resistant Helicobacter pylori isolate 6 assessed as reduction in bacterial growth measured after 48 hrs by resazurin staining-based microdilution method
[17] = target: T1, Flavodoxin (Helicobacter pylori (strain ATCC 700392 / 26695) (Campylobacter pylori)); assay: Inhibition of flavodoxin in metronidazole-resistant Helicobacter pylori isolate 1 assessed as reduction in bacterial growth measured after 48 hrs by resazurin staining-based microdilution method; method in brief: as §4
[18] = Therapeutic index, ratio of MCC50 for human HeLa cells to MIC for inhibition of flavodoxin in metronidazole-resistant Helicobacter pylori isolate 3 assessed as reduction in bacterial growth; assay type: toxicity; settings: read-out: TI; method in brief: as §1
[19] = target: T1, Flavodoxin (Helicobacter pylori (strain ATCC 700392 / 26695) (Campylobacter pylori)); assay: Inhibition of flavodoxin in rifampicin-resistant Helicobacter pylori isolate 5 assessed as reduction in bacterial growth measured after 48 hrs by resazurin staining-based microdilution method; method in brief: as §4
[20] = Therapeutic index, ratio of MCC50 for human HeLa cells to MIC for inhibition of flavodoxin in metronidazole-resistant Helicobacter pylori isolate 1 assessed as reduction in bacterial growth; assay type: toxicity; settings: read-out: TI; method in brief: as §1
[21] = target: T1, Flavodoxin (Helicobacter pylori (strain ATCC 700392 / 26695) (Campylobacter pylori)); assay: Binding affinity to Helicobacter pylori flavodoxin by thermal upshift assay
[22] = target: T1, Flavodoxin (Helicobacter pylori (strain ATCC 700392 / 26695) (Campylobacter pylori)); assay: Inhibition of flavodoxin in metronidazole-resistant Helicobacter pylori isolate 2 assessed as reduction in bacterial growth measured after 48 hrs by resazurin staining-based microdilution method; method in brief: as §4
[23] = Toxicity in NMRI mouse assessed as change in body weight at 10 to 20 mg/100g, po administered daily via gavage for 8 days; assay type: organism-based; settings: in vivo, 192 h
[24] = target: T1, Flavodoxin (Helicobacter pylori (strain ATCC 700392 / 26695) (Campylobacter pylori)); assay: Inhibition of flavodoxin in Mnz-resistant Helicobacter pylori NCTC 11637 ATCC 43504 assessed as reduction in bacterial growth measured after 48 hrs by resazurin staining-based microdilution method; settings: Helicobacter pylori NCTC 11637 = CCUG 17874 = ATCC 43504; method in brief: as §3
[25] = Therapeutic index, ratio of MCC50 for human HeLa cells to MIC for inhibition of flavodoxin in clarithromycin/metronidazole-resistant Helicobacter pylori isolate 6 assessed as reduction in bacterial growth; assay type: toxicity; settings: read-out: TI; method in brief: as §1
[26] = test system: Helicobacter pylori; assay: Antibacterial activity against Helicobacter pylori SS1 infected in NMRI mouse assessed as bacterial eradication at 20 mg/100g, po administered daily via gavage for 8 days starting from 1 week post-infection and measured 8 days post-last dose; assay type: functional, organism-based
Method in brief: (§5)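 Female 6-week-old SPF NMRI mice, 7 per condition, infected orogastrically on days 1 and 3 with 100 μL Hp SS1 (5 × 10^8 CFU/mL). From day 8, compound given daily by oral gavage for 8 days in 100 μL of 5–10% DMSO/95–90% olive oil. Sacrificed day 24; stomach homogenate CFU/g counted after 5 days microaerophilic culture at 37 °C. Infected vehicle-treated controls; Mann-Whitney U and unpaired t tests, p ≤ 0.05.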

[27] = test system: Helicobacter pylori; assay: Antibacterial activity against Helicobacter pylori SS1 infected in NMRI mouse assessed as reduction in gastric colonization at 20 mg/100g, po administered daily via gavage for 8 days starting from 1 week post-infection and measured 8 days post-last dose; assay type: functional, organism-based; method in brief: as §5
[28] = test system: Helicobacter pylori; assay: Antibacterial activity against Helicobacter pylori SS1 infected in NMRI mouse assessed as reduction in gastric colonization at 0.1 to 1 mg/100g, po administered daily via gavage for 8 days starting from 1 week post-infection and measured 8 days post-last dose; assay type: functional, organism-based
Method in brief: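 From day 8, compound given daily by oral gavage for 8 days in 100 μL of 5–10% DMSO/95–90% olive oil. Sacrificed day 24; stomach homogenate CFU/g counted after 5 days microaerophilic culture at 37 °C. Infected vehicle-treated controls; Mann-Whitney U and unpaired t tests, p ≤ 0.05.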

[29] = Toxicity in NMRI mouse assessed as change in body weight at 0.1 to 1 mg/100g, po administered daily via gavage for 8 days; assay type: organism-based; settings: in vivo, 192 h
[30] = Toxicity in NMRI mouse infected with Helicobacter pylori SS1 assessed as change in appetite at 0.1 to 1 mg/100g, po administered daily via gavage for 8 days starting from 1 week post-infection; assay type: organism-based; settings: in vivo
[31] = Toxicity in NMRI mouse infected with Helicobacter pylori SS1 assessed as change in body weight at 0.1 to 1 mg/100g, po administered daily via gavage for 8 days starting from 1 week post-infection; assay type: organism-based; settings: in vivo

SMILES | selectivity ratio [1] | Activity [2] | MIC [3] [µM] | Activity [4] | Activity [5] | selectivity ratio [7] | CC50 [9] [µM] | Activity [12] | Activity [13] | selectivity ratio [14] | MIC [15] [µM] | Activity [21] | Activity [23] | MIC [24] [µM] | other results
COc1ccc(CSc2cc(Cl)c(N)c3nonc23)cc1 | > 85 | Non-Toxic | 5.9 (≈ 1.9 µg/mL) | Non-Toxic | Active | > 170 | > 1000 | Non-Toxic | Non-Toxic | > 170 | 5.9 (≈ 1.9 µg/mL) | Active | Non-Toxic | 11.8 (≈ 3.8 µg/mL) | selectivity ratio [6]: 322; selectivity ratio [8]: 80; inhibition [10]: Active; selectivity ratio [11]: 40; inhibition [16]: Active; inhibition [17]: Active; selectivity ratio [18]: 10; inhibition [19]: Active; selectivity ratio [20]: 161; inhibition [22]: Active; selectivity ratio [25]: 322
NCCc1cc(C(F)(F)F)cc(C(F)(F)F)c1 | > 16 | Non-Toxic | 31 (≈ 7.97 µg/mL) | Non-Toxic | Active | > 16 | > 500 | Non-Toxic | Non-Toxic |  | > 249 | Active | Non-Toxic | 31 (≈ 7.97 µg/mL) | Activity [26]: Active; Activity [27]: Active
O=[N+]([O-])/C=C/c1cc(C(F)(F)F)cc(C(F)(F)F)c1 | 4.3 |  | 1.8 (≈ 0.513 µg/mL) |  | Active | 8.3 | 15 | Non-Toxic | Non-Toxic | 8.3 | 1.8 (≈ 0.513 µg/mL) | Active |  | 3.5 (≈ 0.998 µg/mL) | Activity [28]: inactive; Activity [29]: Non-Toxic; Activity [30]: Non-Toxic; Activity [31]: Non-Toxic
